# IMP-1 inhibitor: blocks Pseudomonas aeruginosa IMP-1 metallo-beta-lactamase. purified IMP-1, nitrocefin hydrolysis, epi-absorbance fluorescence. inhibition, % at 5.6 µM. 0.45% of 290,000 active. AID 1556;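 active means inhibition above the mean plus 3 SD of all compounds in the same screening run, cut at about 4.5% in these data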;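 further: 0% = IMP-1 with DMSO and 100% = DMSO wells lacking enzyme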
#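 System: purified IMP-1; amount: IMP-1 0.2 nM before substrate addition; compound: single dose, 5.6 µM; times: 25 °C, 15 min preincubation, 25 min reaction; signal: Epi-absorbance via hydrolysed-nitrocefin quenching of white-plate fluorescence, 480/530 nm, EDTA stop; benchmarks: DMSO with and without IMP-1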
# aSyn 5UTR inh: MLPCN primary screen, SNCA 5' untranslated region | inhibition, % (tested at 7.5 µM) | 0.82% of 300,000 active | AID 1813 | alpha-synuclein 5'UTR reporter, inhibitor activity; in the data active means inhibition above about 60%;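 further: H4 neuroglioblastoma cells stably carrying SNCA 5'UTR luciferase fusion; 0% = DMSO wells and 100% = positive control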
# 697 NFkB inh: inhibitors of the PMA/ionomycin-induced NF-kB reporter in 697 B cells | 697 B-cell NF-kB luciferase reporter, 16 h | inhibition, % at 4 µM | 0.33% of 330,000 active; in the data active means inhibition above about 35%
# VIM-2 inhibitor: inhibitors of Pseudomonas aeruginosa VIM-2 metallo-beta-lactamase. purified VIM-2, nitrocefin hydrolysis, epi-absorbance fluorescence. inhibition, % at 5.6 µM. 0.89% of 290,000 active. AID 1527;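 active means inhibition above the mean of all tested compounds plus 3 SD, cutoff set per screening run, cut at about 7.5% in these data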;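 further: red hydrolysis product quenches plate fluorescence so inhibitors raise well fluorescence; 0% = enzyme with DMSO and 100% = DMSO without enzyme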
# Mdm2 MdmX PPI: disrupts the human Mdm2-MdmX interaction. O15151+Q00987. SaOS-2 split-luciferase Mdm2/MdmX complementation, luminescence. inhibition, % at 8 µM. 3% of 330,000 active. AID 485346;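 active means inhibition of at least 50% at 8 µM in the primary screen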
# Target sequence (O15151 whole entry, looked up): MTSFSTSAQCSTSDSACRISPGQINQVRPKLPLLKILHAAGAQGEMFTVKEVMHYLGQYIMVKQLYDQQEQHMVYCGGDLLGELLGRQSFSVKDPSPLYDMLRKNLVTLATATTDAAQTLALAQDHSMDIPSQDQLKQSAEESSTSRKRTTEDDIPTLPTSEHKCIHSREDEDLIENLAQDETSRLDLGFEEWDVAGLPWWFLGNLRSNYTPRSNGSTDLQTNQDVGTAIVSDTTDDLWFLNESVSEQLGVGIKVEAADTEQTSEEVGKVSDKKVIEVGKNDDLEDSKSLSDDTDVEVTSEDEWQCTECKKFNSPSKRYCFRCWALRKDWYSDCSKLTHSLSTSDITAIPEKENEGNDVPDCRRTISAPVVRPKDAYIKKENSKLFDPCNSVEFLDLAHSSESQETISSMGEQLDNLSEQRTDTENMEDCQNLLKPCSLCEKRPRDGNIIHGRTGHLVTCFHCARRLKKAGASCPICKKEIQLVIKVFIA
# Target sequence (Q00987 whole entry, looked up): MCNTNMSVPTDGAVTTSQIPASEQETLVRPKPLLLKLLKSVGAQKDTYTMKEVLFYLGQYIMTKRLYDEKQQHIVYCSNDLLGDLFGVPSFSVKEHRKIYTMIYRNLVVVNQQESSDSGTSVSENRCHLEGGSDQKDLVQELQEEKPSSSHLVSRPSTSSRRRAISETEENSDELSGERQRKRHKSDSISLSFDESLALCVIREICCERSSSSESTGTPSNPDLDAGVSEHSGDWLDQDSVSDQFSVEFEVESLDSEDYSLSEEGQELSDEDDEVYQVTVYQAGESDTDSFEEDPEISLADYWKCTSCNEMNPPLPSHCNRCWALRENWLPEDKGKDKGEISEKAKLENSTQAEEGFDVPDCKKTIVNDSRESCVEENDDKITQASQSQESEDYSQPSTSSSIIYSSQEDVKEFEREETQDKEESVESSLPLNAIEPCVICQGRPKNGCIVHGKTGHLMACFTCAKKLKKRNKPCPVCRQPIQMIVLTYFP
# Jurkat NFkB inh: lowers PMA/ionomycin-induced NF-kB signal in Jurkat cells. 0.53% of 330,000 active. inhibition, % at 4 µM. PMA/ionomycin-induced NF-kB luciferase reporter, luminescence; in the data active means inhibition above about 50%
# Mdm2-MdmX conf: confirmation of human Mdm2/MdmX interaction inhibitors | Mdm2-MdmX binding, luminescent assay | shares compounds with Mdm2 MdmX PPI | 55% of 10,000 active | inhibition, % at 8 µM; in the data active means inhibition above about 40%
# Full FLuc ctr: counter-screen for Mdm2/MdmX inhibitors: full-length luciferase. shares compounds with Mdm2 MdmX PPI. inhibition, % at 8 µM. SaOS-2 full-length luciferase counterscreen, luminescence. 77% of 6,200 active;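 active means mean inhibition at 8 µM reaching about 37%, which flags the compound as non-specific, limit read from the data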;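 further: p53-null SaOS-2 cells with luciferase driven by a doxycycline-inducible promoter; compound on cells about two nights before reading with doxycycline added after day one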
# Numbers without * were called inactive; x = not tested or not shown. An excerpt weighted towards active compounds, which were near 4.7% of everything screened.
SMILES,IMP-1 inhibitor,aSyn 5UTR inh,697 NFkB inh,VIM-2 inhibitor,Mdm2 MdmX PPI,Jurkat NFkB inh,Mdm2-MdmX conf,Full FLuc ctr
O=C(NCc1ccccc1)c1cccc2c1C(=O)c1ccc(/C=C/c3ccccc3)cc1S2(=O)=O,x,x,11,x,77*,4,21,x
CCOC(=O)CN1CCS(=O)(=O)CC1,-2,26,2,-3,28,4,x,x
C=C(NC(=O)C(=C)NC(=O)c1csc(C2=NC3c4csc(n4)C4NC(=O)c5csc(n5)C([C@@](C)(O)C(C)O)NC(=O)C5CSC(=N5)/C(=C\C)NC(=O)C(C(C)O)NC(=O)c5csc(n5)[C@]3(CC2)NC(=O)C(C)NC(=O)C(=C)NC(=O)C(C)NC(=O)C(C(C)CC)NC2C=Cc3c(C(C)O)cc(nc3C2O)C(=O)OC4C)n1)C(N)=O (some centres not stated),x,x,-141,x,94*,30,56*,58*
O=[N+]([O-])c1ccc(Oc2ccc(F)cc2)c2ccncc12,0,37,13,1,60*,5,56*,23
COc1ccc(OCC(=O)NNC(=S)NC(=O)C2CCCCC2)cc1,-4,-7,7,-2,-8,-13,x,x
CCOC(=O)/C(=C\c1cccnc1)C(=O)c1cc(C(C)=O)c(Nc2ccccc2)s1,-2,83*,-8,-2,97*,16,99*,52*
O=C1c2cccc(O)c2C(=O)c2c(O)cccc21,-2,-17,-15,2,23,8,x,x
Cc1ccc(C(NC(=O)N2CCOCC2)C(Cl)Cl)cc1F (configuration not stated),-3,-11,12,-1,4,-7,x,x
Cc1ccc(C)c2c1N(Cc1ccccc1)C(=O)C21OCCO1,-2,1,1,-1,-16,-6,x,x
C1CCC(C(CC2CCCCN2)C2CCCCC2)CC1 (configuration not stated),-3,42,4,-4,100*,33,99*,24
CC(C)OCc1c(C(=O)OC/C(O)=C(\C#N)c2nc3ccccc3[nH]2)oc2ccccc12,-3,-12,11,-2,57*,1,-5,x
CC(C)(C)NC(=O)C(c1ccncc1)N(Cc1cccs1)C(=O)Cn1nnc(-c2ccc(F)cc2)n1 (configuration not stated),-2,-19,5,-3,53*,2,43*,55*
Cc1ccc(NC(=O)Cn2nnc(C(=O)NCCc3ccccc3)c2N)c(C)c1,0,19,-2,1,61*,-20,10,x
O=C(Oc1ccc(/C=N/Nc2ccccc2)cc1)c1ccccc1,-1,-25,-7,-2,-8,-8,x,x
CCc1ccc(C(=O)C(C)OC(=O)Cc2n[nH]c(=O)c3ccccc23)cc1 (configuration not stated),-1,-44,-67,1,59*,26,74*,58*
C/C(=N/NC(=O)CNC(=O)Cc1ccccc1)c1ccc(Cl)cc1,-4,17,11,-4,15,-6,x,x
CC1N(C(=O)N2CCOCC2)CCN1S(=O)(=O)c1cccc(C(F)(F)F)c1 (configuration not stated),-2,10,0,-1,0,5,x,x
Cc1sc2nc(C3CCCCC3)nc(SCC(=O)N3CC(=O)Nc4ccccc43)c2c1C,-3,-16,-59,-1,56*,-27,18,x
CCOC(=O)c1ccc(N2C(=O)CC(N(Cc3ccc4c(c3)OCO4)C(=O)Nc3ccccc3)C2=O)cc1 (configuration not stated),-2,13,11,-2,23,1,x,x
Nc1ccn(Cc2ccccc2)n1,-3,15,-14,-2,18,-2,x,x
O=C(NCCc1cnccn1)C1CCC(=O)N(Cc2ccc(Cl)cc2)C1 (configuration not stated),-5,6,-1,-1,-7,-13,x,x
